Results: ChEMBL document CHEMBL4007414, “Design, Synthesis, Structure-Activity Relationship Studies, and Three-Dimensional Quantitative Structure-Activity Relationship (3D-QSAR) Modeling of a Series of O-Biphenyl Carbamates as Dual Modulators of Dopamine D3 Receptor and Fatty Acid Amide Hydrolase” (J Med Chem, 2017)
Active and inactive are the calls of the source. No cut-off for these calls is given here.

Key:
D(2) dopamine receptor [1] = biological target: T1, D(2) dopamine receptor (Homo sapiens, UniProt P14416); experiment: Agonist activity at human dopamine D2 receptor-short expressed in CHO-K1 cells assessed as reduction in adenylyl cyclase activator NKH 477 induced cAMP accumulation preincubated for 10 mins followed by NKH 477 addition by HTRF assay relative to dopamine; type: functional, cell-based
T1 sequence (P14416 whole entry): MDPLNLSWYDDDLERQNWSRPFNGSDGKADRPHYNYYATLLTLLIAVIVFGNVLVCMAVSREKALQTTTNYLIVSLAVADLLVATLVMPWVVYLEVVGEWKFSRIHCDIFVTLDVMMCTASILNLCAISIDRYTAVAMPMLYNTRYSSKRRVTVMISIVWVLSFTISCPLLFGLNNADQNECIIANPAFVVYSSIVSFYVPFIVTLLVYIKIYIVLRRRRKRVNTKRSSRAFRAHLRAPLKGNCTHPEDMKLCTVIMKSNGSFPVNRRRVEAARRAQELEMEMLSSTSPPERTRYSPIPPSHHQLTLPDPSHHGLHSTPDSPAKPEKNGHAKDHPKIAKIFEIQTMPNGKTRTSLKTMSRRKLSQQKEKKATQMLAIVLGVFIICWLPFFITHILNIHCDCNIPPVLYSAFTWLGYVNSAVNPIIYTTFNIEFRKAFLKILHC

D(3) dopamine receptor [2] = biological target: T2, D(3) dopamine receptor (Homo sapiens, UniProt P35462); experiment: Agonist activity at recombinant human dopamine D3 receptor expressed in CHO-K1 cells assessed as […] in cAMP accumulation after 30 mins by HTRF assay relative to dopamine; type: functional, cell-based
T2 sequence (P35462 whole entry): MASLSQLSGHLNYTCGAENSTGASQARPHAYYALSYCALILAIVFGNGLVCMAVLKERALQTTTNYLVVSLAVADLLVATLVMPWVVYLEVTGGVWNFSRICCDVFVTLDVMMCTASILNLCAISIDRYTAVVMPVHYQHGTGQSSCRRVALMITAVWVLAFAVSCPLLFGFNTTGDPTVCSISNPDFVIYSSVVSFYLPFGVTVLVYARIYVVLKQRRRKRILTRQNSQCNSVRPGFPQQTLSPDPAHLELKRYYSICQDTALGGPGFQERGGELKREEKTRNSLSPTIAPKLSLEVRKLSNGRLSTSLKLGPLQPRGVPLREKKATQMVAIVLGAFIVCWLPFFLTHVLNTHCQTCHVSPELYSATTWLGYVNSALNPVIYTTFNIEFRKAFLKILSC

[3] = biological target: T3, Fatty-acid amide hydrolase 1 (Homo sapiens, UniProt O00519); experiment: Inhibition of human FAAH1 expressed in HEK293 cell membrane-enriched lysate using AMC arachidonyl amide as substrate preincubated for 50 mins followed by substrate addition measured after 4 hrs by fluorescence analysis
T3 sequence (O00519 whole entry): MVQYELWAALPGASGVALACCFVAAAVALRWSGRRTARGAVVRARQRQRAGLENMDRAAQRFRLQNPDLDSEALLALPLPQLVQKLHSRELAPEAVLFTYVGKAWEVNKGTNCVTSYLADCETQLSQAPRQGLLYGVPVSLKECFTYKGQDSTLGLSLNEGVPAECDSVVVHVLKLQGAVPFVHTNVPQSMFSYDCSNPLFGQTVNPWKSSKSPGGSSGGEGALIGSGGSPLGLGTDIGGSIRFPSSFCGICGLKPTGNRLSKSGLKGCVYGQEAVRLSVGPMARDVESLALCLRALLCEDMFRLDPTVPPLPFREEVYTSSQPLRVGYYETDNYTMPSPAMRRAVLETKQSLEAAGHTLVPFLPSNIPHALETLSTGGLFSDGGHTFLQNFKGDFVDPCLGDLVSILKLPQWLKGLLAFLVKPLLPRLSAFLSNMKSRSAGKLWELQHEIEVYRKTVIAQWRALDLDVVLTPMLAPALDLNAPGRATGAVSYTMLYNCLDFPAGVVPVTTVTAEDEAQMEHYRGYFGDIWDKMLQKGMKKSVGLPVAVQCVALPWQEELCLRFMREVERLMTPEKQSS
Procedure, shortened: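 Membrane-enriched lysate (2,5 μg) from HEK293 cells stably expressing human FAAH-1, pre-incubated 50 min with compound or 2,5% DMSO vehicle in 50 mM Tris-HCl pH 7.4, 0.05% fatty acid-free BSA. Then 1 μM AMC arachidonyl amide added, 4 h at 37 °C.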

D(2) dopamine receptor [4] = biological target: T1, D(2) dopamine receptor; experiment: Agonist activity at human dopamine D2 receptor-short expressed in CHO-K1 cells assessed as reduction in adenylyl cyclase activator NKH 477 induced cAMP accumulation preincubated for 10 mins followed by NKH 477 addition by HTRF assay; type: functional, cell-based
[5] = Volume of distribution in Sprague-Dawley rat plasma at 3 mg/kg, iv by UPLC-MS analysis; type: ADME, organism-based
Procedure, shortened: (§1)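 Cannulated male Sprague-Dawley rats (175–200 g), three per dose, dosed IV at 3 mg/kg or PO at 10 mg/kg in PEG400/Tween 80/saline 10/10/80. Blood taken IV at 0–240 min and PO at 0–1440 min. Plasma extracted with cold acetonitrile plus internal standard and analysed by UPLC-MS/MS against a 1 nM–10 μM calibration. PK parameters derived from time/concentration profiles.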

[6] = Tmax in Sprague-Dawley rat plasma at 3 mg/kg, iv by UPLC-MS analysis; type: ADME, organism-based; procedure, shortened: as §1
[7] = Half life in rat plasma at 2 uM by UPLC-MS analysis; type: ADME, cell-free
Procedure, shortened: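 Compound at 2 μM final in rat plasma with 5% DMSO, incubated at 37 °C. Samples taken at 0, 5, 15, 30, 60 and 120 min and quenched in cold acetonitrile with internal standard.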

[8] = Tmax in Sprague-Dawley rat brain at 10 mg/kg, po by UPLC-MS analysis; type: ADME, organism-based
Procedure, shortened: (§2)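 Male Sprague-Dawley rats, three per time point, dosed orally at 10 mg/kg in PEG400/Tween 80/saline 10/10/80. Brains taken at 1 h and 4 h, homogenized in RIPA buffer and extracted with cold acetonitrile plus internal standard. Compound quantified by UPLC-MS/MS; protein measured by BCA.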

[9] = Cmax in Sprague-Dawley rat brain at 10 mg/kg, po by UPLC-MS analysis; type: ADME, organism-based; set-up: dose 10 mg/kg, route oral; procedure, shortened: as §2
[10] = AUC in Sprague-Dawley rat brain at 10 mg/kg, po by UPLC-MS analysis; type: ADME, organism-based; procedure, shortened: as §2
[11] = biological target: Beta-1 adrenergic receptor (Homo sapiens) (UniProt P08588); experiment: Displacement of [3H](-)CGP12177 from human beta1 adrenergic receptor expressed in HEK293 cells at 10 to 100 nM after 45 mins by scintillation counting; type: cell-based
Chain of Beta-1 adrenergic receptor (Homo sapiens) (P08588 whole entry, looked up): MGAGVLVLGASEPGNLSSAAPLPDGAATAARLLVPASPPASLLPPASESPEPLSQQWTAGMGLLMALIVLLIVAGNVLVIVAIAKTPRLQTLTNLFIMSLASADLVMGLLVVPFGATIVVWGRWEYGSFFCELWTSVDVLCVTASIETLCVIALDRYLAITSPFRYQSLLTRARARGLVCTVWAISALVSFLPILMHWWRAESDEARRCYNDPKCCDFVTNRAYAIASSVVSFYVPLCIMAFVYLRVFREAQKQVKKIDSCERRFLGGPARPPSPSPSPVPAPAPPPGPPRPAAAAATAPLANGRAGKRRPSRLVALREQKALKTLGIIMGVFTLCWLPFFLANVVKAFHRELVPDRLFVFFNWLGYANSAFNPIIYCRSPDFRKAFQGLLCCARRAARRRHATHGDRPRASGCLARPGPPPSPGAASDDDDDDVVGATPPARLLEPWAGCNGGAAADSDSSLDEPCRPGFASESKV

Brain = experiment: Total drug uptake in Sprague-Dawley rat brain at 10 mg/kg, po by UPLC-MS analysis; type: ADME, organism-based; conditions: in vivo, read-out: Drug uptake; procedure, shortened: as §2
[12] = Oral bioavailability in Sprague-Dawley rat […] at 10 mg/kg by UPLC-MS analysis; type: ADME, organism-based
[13] = Clearance in Sprague-Dawley rat plasma at 3 mg/kg, iv by UPLC-MS analysis; type: ADME, organism-based; procedure, shortened: as §1
[14] = Half life in rat liver microsomes at […] by UPLC-MS analysis; type: ADME, microsome
[15] = Elimination half life in Sprague-Dawley rat plasma at 3 mg/kg, iv by UPLC-MS analysis; type: ADME, organism-based; conditions: read-out: beta t1/2; procedure, shortened: as §1
[16] = Cmax in Sprague-Dawley rat plasma at 3 mg/kg, iv by UPLC-MS analysis; type: ADME, organism-based; set-up: dose 3 mg/kg, route intravenous; procedure, shortened: as §1
[17] = biological target: Beta-2 adrenergic receptor (Homo sapiens) (UniProt P07550); experiment: Displacement of [3H](-)CGP12177 from beta2 adrenergic receptor (unknown origin) at 10 to 100 nM by scintillation counting
Chain of Beta-2 adrenergic receptor (Homo sapiens) (P07550 whole entry, looked up): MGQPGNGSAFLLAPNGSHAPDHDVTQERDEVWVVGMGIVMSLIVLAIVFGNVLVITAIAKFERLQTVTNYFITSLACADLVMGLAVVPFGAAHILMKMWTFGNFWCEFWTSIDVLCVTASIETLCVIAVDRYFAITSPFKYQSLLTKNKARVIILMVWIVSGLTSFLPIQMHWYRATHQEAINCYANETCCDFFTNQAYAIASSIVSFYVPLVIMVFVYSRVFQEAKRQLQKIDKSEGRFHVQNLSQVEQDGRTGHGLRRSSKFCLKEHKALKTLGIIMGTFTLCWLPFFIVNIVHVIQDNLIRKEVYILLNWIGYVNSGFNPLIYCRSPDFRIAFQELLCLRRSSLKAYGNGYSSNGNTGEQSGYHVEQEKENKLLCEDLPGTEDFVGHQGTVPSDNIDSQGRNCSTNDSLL

[18] = Cmax in Sprague-Dawley rat plasma at 10 mg/kg, po by UPLC-MS analysis; type: ADME, organism-based; set-up: dose 10 mg/kg, route oral; procedure, shortened: as §1
[19] = biological target: T4, 5-hydroxytryptamine receptor 1A (Homo sapiens) (UniProt P08908); experiment: Displacement of [3H]8-OH-DPAT from human 5HT-1A receptor expressed in Sf9 insect cells at 100 nM after 60 mins by scintillation counting
T4 sequence (whole entry): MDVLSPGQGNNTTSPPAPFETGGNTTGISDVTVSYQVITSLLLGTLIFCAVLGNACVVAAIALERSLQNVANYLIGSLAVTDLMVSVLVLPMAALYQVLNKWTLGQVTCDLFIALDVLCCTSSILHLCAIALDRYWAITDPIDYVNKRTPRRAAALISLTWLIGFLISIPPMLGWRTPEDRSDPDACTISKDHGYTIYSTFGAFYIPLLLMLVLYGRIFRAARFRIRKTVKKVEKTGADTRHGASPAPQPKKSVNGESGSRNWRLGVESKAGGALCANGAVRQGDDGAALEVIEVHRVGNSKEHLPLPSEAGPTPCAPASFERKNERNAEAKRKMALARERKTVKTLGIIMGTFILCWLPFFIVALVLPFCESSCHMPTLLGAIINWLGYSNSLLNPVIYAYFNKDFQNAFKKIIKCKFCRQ

[20] = biological target: 5-hydroxytryptamine receptor 1B (Rattus norvegicus) (UniProt P28564); experiment: Displacement of [125I]CYP from 5HT-1B receptor in OFA rat cortical membranes at 10 to 100 nM after 90 mins by scintillation counting; type: cell membranes
Chain of 5-hydroxytryptamine receptor 1B (Rattus norvegicus) (P28564 whole entry): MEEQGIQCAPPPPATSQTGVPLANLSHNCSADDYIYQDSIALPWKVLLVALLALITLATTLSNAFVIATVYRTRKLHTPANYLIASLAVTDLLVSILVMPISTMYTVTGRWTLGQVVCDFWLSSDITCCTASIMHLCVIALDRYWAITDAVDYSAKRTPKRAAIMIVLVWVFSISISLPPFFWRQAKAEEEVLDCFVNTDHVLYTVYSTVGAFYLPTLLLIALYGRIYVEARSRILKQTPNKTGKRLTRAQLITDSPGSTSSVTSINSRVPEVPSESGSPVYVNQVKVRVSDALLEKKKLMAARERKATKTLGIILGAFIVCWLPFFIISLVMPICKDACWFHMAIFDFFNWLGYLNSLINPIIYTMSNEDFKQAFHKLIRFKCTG

[21] = biological target: T5, Monoglyceride lipase (Homo sapiens) (UniProt Q99685); experiment: Irreversible inhibition of human MAGL after 1 hr by LC-MS/MS analysis
T5 sequence (whole entry): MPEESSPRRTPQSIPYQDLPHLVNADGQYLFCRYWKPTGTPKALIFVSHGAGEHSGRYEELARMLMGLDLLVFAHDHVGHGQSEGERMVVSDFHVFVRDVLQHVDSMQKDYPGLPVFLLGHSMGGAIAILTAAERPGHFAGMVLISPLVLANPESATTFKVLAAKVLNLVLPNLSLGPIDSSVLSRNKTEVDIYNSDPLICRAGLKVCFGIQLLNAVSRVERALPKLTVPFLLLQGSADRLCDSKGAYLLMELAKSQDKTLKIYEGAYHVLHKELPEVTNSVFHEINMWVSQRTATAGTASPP

Homo sapiens = species on record: Homo sapiens; experiment: Ratio of EC50 for human dopamine D2 receptor-short expressed in CHO-K1 cells to EC50 for recombinant human dopamine D3 receptor expressed in CHO-K1 cells; type: cell-based
D(3) dopamine receptor [22] = biological target: T2, D(3) dopamine receptor; experiment: Agonist activity at recombinant human dopamine D3 receptor expressed in CHO-K1 cells assessed as […] in cAMP accumulation after 30 mins by HTRF assay; type: functional, cell-based

SMILES: NC(=O)c1cccc(-c2ccc(OC(=O)NCCCCN3CCN(c4cccc(Cl)c4Cl)CC3)cc2F)c1
- Efficacy (D(2) dopamine receptor [1]): 40.4%
- Efficacy (D(3) dopamine receptor [2]): 74%
- IC50 [3]: 1 nM
- EC50 (D(2) dopamine receptor [4]): 13.7 nM

SMILES: O=C(NCCCCN1CCN(c2cccc(Cl)c2Cl)CC1)Oc1ccc2c(c1)[nH]c1ccccc12
- Efficacy (D(3) dopamine receptor [2]): > 90%

SMILES: Cl.O=C(NCCCCN1CCN(c2cccc(Cl)c2Cl)CC1)Oc1ccc(-c2ccccc2)cc1
- Vd [5]: 23.7 L/kg
- Tmax [6]: 5 min
- half-life at 2 µM [7]: 1.62 h
- Tmax [8]: 4 h
- Cmax [9]: 37 ng/mL
- AUC [10]: 1.41 ng·h/mL
- inhibition [11]: inactive
- concentration (Brain): 391 nM
- bioavailability [12]: 21%
- clearance [13]: 110 mL/min/kg
- half-life at […] [14]: > 1 h
- half-life [15]: 2.42 h
- Cmax [16]: 500 ng/mL
- inhibition [17]: inactive
- Cmax [18]: 54 ng/mL
- inhibition [19]: 60.4%
- inhibition [20]: inactive
- inhibition [21]: inactive

SMILES: NC(=O)c1cccc(-c2ccc(OC(=O)NCCCCN3CCN(c4ccccc4C(F)(F)F)CC3)cc2)c1
- Activity (D(2) dopamine receptor [4]): inactive

SMILES: NC(=O)c1cccc(-c2ccc(OC(=O)NCCCCN3CCN(c4ccccc4)CC3)cc2)c1
- Efficacy (D(3) dopamine receptor [2]): 88%

SMILES: COc1ccccc1N1CCN(CCCCNC(=O)Oc2ccc3c(c2)[nH]c2ccccc23)CC1
- Efficacy (D(2) dopamine receptor [1]): 44%
- Efficacy (D(3) dopamine receptor [2]): 66%
- EC50 (D(2) dopamine receptor [4]): 57.9 nM
- Ratio EC50 (Homo sapiens): 4.8

SMILES: COc1cc(OC(=O)NCCCCN2CCN(c3cccc(Cl)c3Cl)CC2)ccc1-c1ccccc1
- Efficacy (D(3) dopamine receptor [2]): 32%
- IC50 [3]: 4.3 nM
- EC50 (D(3) dopamine receptor [22]): 1.66 nM

SMILES: O=C(NCCCN1CCN(c2cccc(Cl)c2Cl)CC1)Oc1ccc2c(c1)[nH]c1ccccc12
- Efficacy (D(3) dopamine receptor [2]): > 90%

SMILES: O=C(NCCCCN1CCN(c2ccccc2C(F)(F)F)CC1)Oc1ccc(-c2ccccc2)cc1
- Efficacy (D(3) dopamine receptor [2]): > 90%
- IC50 [3]: 20.7 nM
- EC50 (D(3) dopamine receptor [22]): 1200 nM
